Screening data as filed in PubChem BioAssay.
An excerpt weighted towards active compounds, which were near 1.8% of everything screened.
CRFR2-BP antag = blocks CRF-induced signaling of the CRF-BP/CRF-R2 complex | inhibition, % at 11.8 µM | HEK293 CRF-R2/CRF-BP, CRF-induced calcium fluorescence | 350,000 compounds, 0.59% hits;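 active = inhibition of the ligand-induced calcium signal above about 50% at the single tested concentration, limit read from the data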
Jurkat NFkB inh = inhibitors of the PMA/ionomycin-induced NF-kB reporter in Jurkat cells; PMA/ionomycin-induced NF-kB luciferase reporter, luminescence; inhibition, % at 4 µM; 330,000 compounds, 0.53% hits; AID 435003; in the data active = inhibition above about 50%
697 NFkB inh = inhibitors of the PMA/ionomycin-induced NF-kB reporter in 697 B cells; 697 B-cell NF-kB luciferase reporter, 16 h; inhibition, % at 4 µM; 330,000 compounds, 0.33% hits; in the data active = inhibition above about 35%
UPR CHOP act = activators of apoptotic arm of unfolded protein response (CHOP); CHO-CHOP luciferase reporter, UPR activation, luminescence; percent of tunicamycin response over DMSO baseline; activation, % at 10 µM; 330,000 compounds, 0.34% hits; AID 449763;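 active = at 10 µM dose, activation of 40% or more, normalized to positive control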;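 also: 100% = tunicamycin at 10 µg/mL and 0% = DMSO alone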
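Dosing – one dose, 10 µM in 0.5% DMSO · System – CHO-CHOP cells, stable luciferase reporter of PERK-eIF2a-CHOP signalling · Input – 500 cells/well · Control set – tunicamycin 10 µg/mL final as positive, DMSO-only wells as negative · Timing – 6 h compound treatment, 37 °C · Measure – % activation vs tunicamycin · Technique – luminescence read with Steady-Glo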
XBP1 UPR activ = adaptive UPR (XBP1) activation; AID 463104; CHO-XBP1 luciferase reporter, IRE1-XBP1 UPR activation, luminescence; percent of tunicamycin response, DMSO as zero; activation, % at 20 µM; 330,000 compounds, 0.33% hits;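 active = versus positive control, 20 µM dose yields 30% or more activation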;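 also: 100% = tunicamycin at 10 µg/mL and 0% = DMSO only wells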
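Material: IRE1-XBP1 luciferase reporter CHO line / Quantity: one thousand reporter cells per well / Buffer or medium: F12 with 10% serum / Compound: 20 µM single concentration, DMSO 1% / Times: 6 h treatment, 37 °C / Detection: Steady-Glo luciferase glow luminescence, 10 min after reagent addition / Benchmarks: tunicamycin high, DMSO low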
697 NFkB conf = lowers PMA/ionomycin-induced NF-kB signal in 697 B cells. shares compounds with 697 NFkB inh. 697 B-cell NF-kB luciferase, 16 h. inhibition, % at 4 µM. 2,000 compounds, 35% hits; in the data active = inhibition mostly above about 28%, no sharp cut-off; inactive = mostly below about 22%
Starred values were filed as active, the others as inactive; i = inactive; nt = not tested or not shown.

SMILES	CRFR2-BP antag	Jurkat NFkB inh	697 NFkB inh	UPR CHOP act	XBP1 UPR activ	697 NFkB conf
O=C(COc1ccc(S(=O)(=O)NC2CCCCC2)cc1Cl)NCC1CCCO1 (centres undefined)	-4.2	7.5	-1.8	-1.2	-1.3	nt
CC(=O)c1c[nH]c(C(=O)Nc2ccc(N3CCCCCC3)cc2)c1	-10.1	-9.9	39.8*	-3.7	-1.5	12.9
O=c1[nH][nH]c2cc([N+](=O)[O-])ccc12	-4.3	nt	nt	nt	nt	nt
COCCNC(=O)C(=O)Nc1cc2c3c(c1)CCC(=O)N3CCC2	10.3	-3.9	-3.4	-2.5	-4.3	nt
O=C(Nc1ccc(N2CCCCC2)cc1)c1ccccc1	-26.0	-111.5	-181.9	-2.0	-7.1	nt
O=c1cc(-c2ccc(O)c(O)c2)oc2ccc3ccccc3c12	-7.4	-67.0	i	30.2	10.3	-365.6
Cc1ccc(-n2c(SCC(=O)N(C)C3CCS(=O)(=O)C3)nc3ccccc3c2=O)c(C)c1 (centres undefined)	-14.4	3.9	6.5	1.5	-2.8	nt
CCn1cc(C(=O)O)c(=O)c2cc(F)c(N3CCN(C(=S)NC(=O)c4ccc(Br)cc4)CC3)cc21	-12.9	-21.1	38.2*	-2.5	4.9	11.2
CCN1CCN(C(=O)/C=C/c2ccc(C)o2)CC1	-4.8	-0.2	20.4	1.3	1.2	nt
Cc1ccc(-c2nn3c(C)nnc3c3ccccc23)cc1S(=O)(=O)N1CCN(CCO)CC1	13.1	-16.4	36.6*	0.3	2.5	36.5*
Cc1[nH]c2ccccc2c1/C=N/Nc1nc(Nc2ccccc2)nc(N2CCOCC2)n1	-11.9	49.5	48.7*	15.1	9.6	54.8*
CCCCOc1cccc(/C=C(\C#N)C(=O)NC2CC2)c1	-28.2	-1.1	15.9	-0.3	-0.6	nt
O=C(CCNC(=O)c1ccc(Br)cc1)Nc1ncccc1O	3.6	12.1	5.0	1.2	-2.7	nt
CCOC(=O)c1c(NC(=O)CN2C(=O)CN(C)C2=O)sc(C)c1C	-19.1	6.8	-9.1	-0.7	0.3	nt
O=C(NC(=S)NN1CCOCC1)c1cc(Br)ccc1Cl	1.4	4.5	-19.8	0.1	2.6	nt
Brc1ccc(-c2ncc(-c3ccccc3)cn2)cc1	-4.7	-149.8	-289.0	1.8	-7.3	-210.0
CCCCCCN1C[C@@H](n2cc(COC(=O)c3ccccc3)nn2)[C@H](O)C[C@@H]1c1ccc(Cl)cc1	-16.3	nt	nt	nt	nt	nt
CCn1cc(C(=O)O)c(=O)c2cnc(N3CCN(C(=S)NC(=O)c4ccc(Br)cc4)CC3)nc21	-1.3	9.3	83.6*	-0.4	-2.1	26.4*
COc1ccccc1Nc1nc(NCc2ccco2)c2ccccc2n1	-5.6	-21.3	-31.2	3.2	1.3	nt
Cc1ccc(N2C(=NC(=O)c3ccccc3)SC3CS(=O)(=O)CC32)cc1 (centres undefined)	-5.2	-4.8	-19.5	-0.9	-4.6	nt
CCOC(=O)[C@@H](NC(=O)CC[C@H]1O[C@@H](n2cc(C)c(=O)[nH]c2=O)C[C@@H]1O)C(C)C	5.1	nt	nt	nt	nt	nt
Cc1ccccc1C[n+]1cccc2ccccc21	0.3	13.0	-21.7	-1.9	-0.3	nt
Clc1cccc(-c2cc3nc4c(c(NCc5ccco5)n3n2)CCCC4)c1	-39.0	-111.0	-326.8	3.4	5.8	-346.6
Cc1ccc2c(c1)C=CC(C#N)N2C(=O)Oc1ccccc1 (centres undefined)	-6.5	nt	nt	nt	nt	nt
Cc1cccc(NS(=O)(=O)c2ccc(C(=O)N3CCC3)cc2)c1C	17.9	5.5	5.8	-0.2	-4.3	nt
CCC(NC(=O)CCc1c(C)c2cc3c4c(oc3cc2oc1=O)CCCC4)C(=O)O (centres undefined)	-13.0	13.9	49.5*	-3.8	-9.8	19.1
NC(c1ccccc1)c1ccncc1 (centres undefined)	-0.7	20.8	2.3	0.1	-0.5	nt
CCCN(CC(=O)Nc1ccccc1C)C(=O)Cc1cccs1	5.8	-13.5	10.7	1.5	-0.3	nt
Cn1cc(CCCC(=O)NCc2ccc(F)cc2)c2ccccc21	21.7	-5.0	-6.3	-1.3	-6.2	nt
CCOC(=O)[C@H]1[C@H]2COc3ccccc3[C@@H]2N2C(=O)c3ccc(C)cc3NC(=O)[C@@]12C	-14.6	11.3	36.1*	0.2	0.3	18.5
